Screening results from PubChem BioAssay.
FLuc stim CS = firefly luciferase counter-screen for stimulation assays; AID 1027; 200,000 tested, under 10 active; ATPlite luciferase biochemical, luminescence, 10 min; 0 = ATP-free wells, 1 = DMSO control; activation factor at 10 µM; P08659;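 active = luciferase activation factor, scaled between plate controls, of at least 2 with compound at 10 µM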
Target sequence (P08659 whole entry, looked up): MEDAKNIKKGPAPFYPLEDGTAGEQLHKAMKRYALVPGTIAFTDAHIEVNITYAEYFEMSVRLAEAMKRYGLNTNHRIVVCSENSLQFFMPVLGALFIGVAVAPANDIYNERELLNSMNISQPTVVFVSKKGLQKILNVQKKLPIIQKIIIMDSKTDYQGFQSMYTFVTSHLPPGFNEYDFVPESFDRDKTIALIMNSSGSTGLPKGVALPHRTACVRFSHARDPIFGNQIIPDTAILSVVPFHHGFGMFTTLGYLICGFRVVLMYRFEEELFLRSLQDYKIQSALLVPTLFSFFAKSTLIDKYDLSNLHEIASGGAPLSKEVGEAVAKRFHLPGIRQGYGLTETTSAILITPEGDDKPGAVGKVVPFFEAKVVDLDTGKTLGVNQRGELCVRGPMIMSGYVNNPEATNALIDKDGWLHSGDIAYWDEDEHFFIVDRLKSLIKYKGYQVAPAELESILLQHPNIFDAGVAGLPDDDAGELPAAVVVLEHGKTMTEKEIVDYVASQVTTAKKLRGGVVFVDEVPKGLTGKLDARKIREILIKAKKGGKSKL
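test system = cell-free luciferase reagent | medium = PBS as buffer for the ATP substrate | dosing = test compounds dosed from 2 mM stocks in 100% DMSO | incubation = 10 min at ambient temperature | detection = luminescence measurement of luciferase light output | benchmarks = low control with PBS replacing ATP, high control enzyme plus ATP without compound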
C8 TRAIL sens = sensitizes caspase-8 expressing cells to TRAIL | NB7+C8 cells + TRAIL, ATPlite viability luminescence | inhibition (viability loss, TRAIL sensitization), % at 10 µM | 360,000 tested, 1% active | AID 624354;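 active = compounds causing at least 50% loss of cell viability in the single-dose screen, relative to plate controls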
hiPSC survival = hiPSC single-cell survival enhancement; ATPlite luminescence; 100% = ROCK inhibitor wells, 0% = DMSO; AID 602274; 360,000 tested, 0.044% active; survival enhancement, % at 20 µM; in the data active = survival enhancement above about 18%;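 note: cells exposed to compounds for 16 hours before the ATP read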
PPC-1+TRAIL kill = kills PPC-1 cancer cells in the presence of TRAIL; PPC-1 cells + TRAIL, ATPLite viability luminescence; cell killing (% activity), % at 4 µM or 5 µM; 220,000 tested, 0.41% active; AID 1443;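 active = cell killing above 50% in the first pass at 4 µM, then a duplicate retest at 5 µM averaging 50% or more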
FLuc inhib CS = counter-screen for luciferase assay inhibitors: firefly luciferase inhibition; ATPLite firefly luciferase biochemical luminescence, 10 min; inhibition, % at 10 µM; 200,000 tested, 1.5% active;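 active = inhibition above about 50% when tested at 10 µM, limit read from the data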
MIN6 prolif = induces beta-cell replication in MIN6 cells | MIN6 cells proliferation, ATPlite luminescence, 48 h; cells starved in 0.2% serum; 100% = growth in 10% serum | 330,000 tested, 0.29% active | proliferation, % at 10 µM;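 active = compounds whose signal lies at least 3.5 SD above the mean of all wells on their plate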
Hits are given with their value. Compounds with a hit are over-represented: about 1.8% of the library has one in this group of screens.

Screening O=C1c2cccc3c([N+](=O)[O-])ccc(c23)C(=O)N1c1ccccn1 returned FLuc stim CS inactive, C8 TRAIL sens 51, hiPSC survival inactive, PPC-1+TRAIL kill inactive, FLuc inhib CS inactive and MIN6 prolif inactive.
`O=C(Nc1nccs1)c1cc(S(=O)(=O)N2CCOCC2)ccc1Cl` gave FLuc stim CS inactive, C8 TRAIL sens inactive, hiPSC survival inactive, PPC-1+TRAIL kill 60.2, FLuc inhib CS inactive and MIN6 prolif inactive.
COc1ccccc1CC(=O)Nc1ccc(-c2noc(COc3cccc(C)c3C)n2)cc1 was read as FLuc stim CS inactive, C8 TRAIL sens inactive, hiPSC survival 21.2, PPC-1+TRAIL kill inactive, FLuc inhib CS inactive and MIN6 prolif inactive.
For CS(=O)(=O)c1ncc(Cl)c(C(=O)Nc2ccc3ccccc3c2)n1 the results were FLuc stim CS inactive, C8 TRAIL sens inactive, hiPSC survival inactive, PPC-1+TRAIL kill inactive and FLuc inhib CS inactive.
Screening Cc1ccc(/C=N/Nc2nc3ccccc3s2)o1 returned FLuc stim CS inactive, C8 TRAIL sens inactive, hiPSC survival inactive, PPC-1+TRAIL kill inactive, FLuc inhib CS 60 and MIN6 prolif inactive.
Screening COCCNC(=O)c1cc(-c2ccc3c(c2)OCO3)on1 returned FLuc stim CS inactive, C8 TRAIL sens inactive, hiPSC survival inactive, PPC-1+TRAIL kill inactive, FLuc inhib CS 55.6 and MIN6 prolif inactive.
CCCN1CCC(NC(=O)CC2C(=O)NCCN2Cc2ccccc2C)CC1 (centres undefined) was read as C8 TRAIL sens inactive, hiPSC survival inactive and MIN6 prolif inactive.
`Cc1noc(-c2ccc(Cl)cc2)c1C(=O)O/N=C(\N)c1ccc(C(C)(C)C)cc1` gave C8 TRAIL sens 94.4, hiPSC survival inactive, PPC-1+TRAIL kill inactive and MIN6 prolif inactive.
`COc1ccc(C2(SCC(N)C(=O)O)c3ccccc3-c3ccccc32)cc1` (centres undefined) gave C8 TRAIL sens inactive and hiPSC survival inactive.
Cc1nnc(NC(=O)c2ccc3c(c2)OCO3)s1 was read as FLuc stim CS inactive, C8 TRAIL sens inactive, hiPSC survival inactive, PPC-1+TRAIL kill inactive, FLuc inhib CS inactive and MIN6 prolif inactive.
O=C(Nc1ccc2nc3ccccc3nc2c1)c1ccccc1 was read as FLuc stim CS inactive, C8 TRAIL sens 57, hiPSC survival inactive, PPC-1+TRAIL kill inactive and FLuc inhib CS 66.
`O=C(Nc1nc2c(s1)CCCC2)c1ccc(Br)o1` gave FLuc stim CS inactive, C8 TRAIL sens 57, hiPSC survival inactive, PPC-1+TRAIL kill inactive, FLuc inhib CS 68 and MIN6 prolif inactive.
C=CCN1C(=O)C(=Cc2ccc3c(c2)CCC3)SC1=S was read as C8 TRAIL sens 92 and hiPSC survival inactive.
CS(=O)(=O)Nc1ccc2c3c(cccc13)CC2 was read as FLuc stim CS inactive, C8 TRAIL sens inactive, hiPSC survival 20, PPC-1+TRAIL kill inactive, FLuc inhib CS inactive and MIN6 prolif inactive.
C=Cc1ccc(Cn2c(C)c(C(=O)NCc3cccc(C(F)(F)F)c3)sc2=O)cc1 was read as C8 TRAIL sens 51 and hiPSC survival inactive.
Cc1cc(C2=NNC(=Nc3ccccc3)SC2)c(C)n1C was read as FLuc stim CS inactive, C8 TRAIL sens inactive, hiPSC survival inactive, PPC-1+TRAIL kill inactive, FLuc inhib CS 61 and MIN6 prolif inactive.
Screening Nc1c(Cl)ncnc1N/N=C/c1ccnc2ccccc12 returned FLuc stim CS inactive, C8 TRAIL sens inactive, hiPSC survival inactive, PPC-1+TRAIL kill inactive, FLuc inhib CS 53 and MIN6 prolif inactive.
For O=[N+]([O-])c1cc(S(=O)(=O)Oc2ccccc2)ccc1Cl the results were C8 TRAIL sens 58 and hiPSC survival inactive.
Fc1ccc(-c2nnc(-c3ccc(Cl)cc3)o2)cc1 was read as FLuc stim CS inactive, C8 TRAIL sens inactive, hiPSC survival inactive, PPC-1+TRAIL kill inactive, FLuc inhib CS inactive and MIN6 prolif inactive.
`COc1ccc(C(=O)Nc2nc3cc4c(cc3s2)OCO4)c(OC)c1` gave C8 TRAIL sens 51, hiPSC survival inactive, PPC-1+TRAIL kill inactive and MIN6 prolif inactive.
`NC(=O)c1nc2c([nH]c1=O)CCCC2` gave C8 TRAIL sens inactive and hiPSC survival inactive.
Screening CCc1nc2c(OCc3ccccc3C(=O)OC)cccn2c1N(C)C(=O)CC(C)C returned C8 TRAIL sens inactive and hiPSC survival inactive.
For Cc1ccc(-c2nnc(-c3ccccc3)o2)cc1 the results were FLuc stim CS inactive, C8 TRAIL sens inactive, hiPSC survival inactive, PPC-1+TRAIL kill inactive, FLuc inhib CS 67 and MIN6 prolif inactive.
Cn1c2c(c(=O)n(C)c1=O)C(C(F)(F)F)(C(F)(F)F)N=C(c1ccc(Cl)cc1)N2 was read as FLuc stim CS inactive, C8 TRAIL sens 50.5, hiPSC survival inactive, PPC-1+TRAIL kill inactive, FLuc inhib CS inactive and MIN6 prolif inactive.
Screening CCCCCC(=O)N1C[C@H](n2cc(-c3ccc(F)cc3)nn2)[C@@H](O)C[C@@H]1c1ccc(C)cc1 returned C8 TRAIL sens inactive and hiPSC survival inactive.
`Nc1cc2nsnc2cc1Br` gave FLuc stim CS inactive, C8 TRAIL sens 96, hiPSC survival inactive, PPC-1+TRAIL kill inactive, FLuc inhib CS inactive and MIN6 prolif inactive.
O=C(CSc1nc2ccccc2c2c1CCCC2)N1CCOCC1 was read as C8 TRAIL sens inactive, hiPSC survival inactive and MIN6 prolif inactive.
Screening CC1CC(OC(=O)C2CCN(S(=O)(=O)c3ccc(F)cc3)CC2)C(=O)O1 (centres undefined) returned C8 TRAIL sens inactive, hiPSC survival inactive and MIN6 prolif inactive.
For Clc1ccc(-c2nnc(-c3ccccc3)o2)c(Cl)c1 the results were FLuc stim CS inactive, C8 TRAIL sens 69.6, hiPSC survival inactive, PPC-1+TRAIL kill inactive, FLuc inhib CS 86.0 and MIN6 prolif inactive.
For CN(/N=C/c1cccc(Br)c1)C1=NS(=O)(=O)c2ccccc21 the results were C8 TRAIL sens inactive, hiPSC survival inactive and MIN6 prolif inactive.
O=C1CC(C(=O)O)S/C(=N\N=C\c2ccc(Br)cc2)N1 (centres undefined) was read as C8 TRAIL sens inactive, hiPSC survival inactive, PPC-1+TRAIL kill inactive and MIN6 prolif inactive.
CC(C)C[C@@H](NC(=O)C1CCC(CNC(=O)[C@@H]2CCCN2C(=O)OC(C)(C)C)CC1)C(=O)O (some centres undefined) was read as C8 TRAIL sens inactive, hiPSC survival inactive and MIN6 prolif inactive.
Cc1ccc(C)c(NC(=S)NC(NC(=O)Cc2cccc3ccccc23)C(Cl)(Cl)Cl)c1 (centres undefined) was read as FLuc stim CS inactive, C8 TRAIL sens 85, hiPSC survival inactive, PPC-1+TRAIL kill inactive, FLuc inhib CS inactive and MIN6 prolif inactive.
`Cc1cc(O)ccc1-c1ccc2nncn2c1` gave C8 TRAIL sens inactive and hiPSC survival inactive.
`CC[C@H](C)[C@@H]1NC(=O)c2cc([N+](=O)[O-])cc(F)c2NCCCC[C@@H](C(N)=O)NC(=O)[C@H](CC(N)=O)NC1=O` gave FLuc stim CS inactive, C8 TRAIL sens inactive, hiPSC survival inactive, PPC-1+TRAIL kill inactive, FLuc inhib CS inactive and MIN6 prolif inactive.
